Experimental data as given in ChEMBL document CHEMBL1142080, “In vitro activities of amphotericin B, caspofungin, itraconazole, posaconazole, and voriconazole against 45 clinical isolates of zygomycetes: comparison of CLSI M38-A, Sensititre YeastOne, and the Etest” (2007).
In brackets after ≈: the same amount, converted by molar mass.

Legend:
Format in all cases: functional
Cunninghamella [1] = assay: Antifungal activity against Cunninghamella spp after 48 hrs
Procedure, shortened: (§1)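 Broth microdilution per CLSI M38-A, with plates incubated at 35°C and read at 24 and 48 h. Final well concentrations were 0.03 to 16 µg/ml for four agents and 0.250 to 256 µg/ml for the echinocandin. The MIC was the lowest concentration giving complete growth inhibition (MIC-0). For the echinocandin, the MEC was also read as the lowest concentration showing abnormal growth. QC strains were A. flavus ATCC 204304 and A. fumigatus ATCC 204305.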

Mucor [2] = assay: Antifungal activity against Mucor spp after 24 hrs; procedure, shortened: as §1
Rhizopus [3] = assay: Antifungal activity against Rhizopus spp after 24 hrs; procedure, shortened: as §1
Syncephalastrum [4] = assay: Antifungal activity against Syncephalastrum spp after 24 hrs; procedure, shortened: as §1
Rhizomucor [5] = assay: Antifungal activity against Rhizomucor spp after 24 hrs; procedure, shortened: as §1
Absidia [6] = assay: Antifungal activity against Absidia spp after 24 hrs; procedure, shortened: as §1
Rhizomucor [7] = assay: Antifungal activity against Rhizomucor spp after 48 hrs; procedure, shortened: as §1
Absidia [8] = assay: Antifungal activity against Absidia spp after 48 hrs; procedure, shortened: as §1
Cunninghamella [9] = assay: Antifungal activity against Cunninghamella spp after 24 hrs; procedure, shortened: as §1
Mucor [10] = assay: Antifungal activity against Mucor spp after 48 hrs; procedure, shortened: as §1
Syncephalastrum [11] = assay: Antifungal activity against Syncephalastrum spp after 48 hrs; procedure, shortened: as §1
Rhizopus [12] = assay: Antifungal activity against Rhizopus spp after 48 hrs; procedure, shortened: as §1

| SMILES | MIC50 (Cunninghamella [1]) [µg/mL] | MIC90 (Cunninghamella [1]) [µg/mL] | MIC50 (Mucor [2]) [µg/mL] | MIC90 (Mucor [2]) [µg/mL] | MIC50 (Rhizopus [3]) [µg/mL] | MIC90 (Rhizopus [3]) [µg/mL] | MIC50 (Syncephalastrum [4]) [µg/mL] | MIC90 (Syncephalastrum [4]) [µg/mL] | MIC50 (Rhizomucor [5]) [µg/mL] | MIC90 (Rhizomucor [5]) [µg/mL] | MIC50 (Absidia [6]) [µg/mL] | MIC90 (Absidia [6]) [µg/mL] | MIC50 (Rhizomucor [7]) [µg/mL] | MIC90 (Rhizomucor [7]) [µg/mL] | MIC50 (Absidia [8]) [µg/mL] | MIC90 (Absidia [8]) [µg/mL] | MIC50 (Cunninghamella [9]) [µg/mL] | MIC90 (Cunninghamella [9]) [µg/mL] | MIC50 (Mucor [10]) [µg/mL] | MIC90 (Mucor [10]) [µg/mL] | other results |
| --- | --- | --- | --- | --- | --- | --- | --- | --- | --- | --- | --- | --- | --- | --- | --- | --- | --- | --- | --- | --- | --- |
| CC[C@@H]([C@H](C)O)n1ncn(-c2ccc(N3CCN(c4ccc(OC[C@@H]5CO[C@@](Cn6cncn6)(c6ccc(F)cc6F)C5)cc4)CC3)cc2)c1=O [POSACONAZOLE] | 0.5 (≈ 0.713 µM) | 0.5 (≈ 0.713 µM) | 0.5 (≈ 0.713 µM) | 2 (≈ 2.85 µM) | 0.5 (≈ 0.713 µM) | 0.5 (≈ 0.713 µM) | 0.25 (≈ 0.357 µM) | 0.5 (≈ 0.713 µM) | 0.5 (≈ 0.713 µM) | 0.5 (≈ 0.713 µM) | 0.5 (≈ 0.713 µM) | 1 (≈ 1.43 µM) | 2 (≈ 2.85 µM) | 2 (≈ 2.85 µM) | 0.5 (≈ 0.713 µM) | > 16 | 0.5 (≈ 0.713 µM) | 0.5 (≈ 0.713 µM) | 0.5 (≈ 0.713 µM) | 2 (≈ 2.85 µM) | MIC50 (Syncephalastrum [11]): 0.5 µg/mL (≈ 0.713 µM); MIC90 (Syncephalastrum [11]): 0.5 µg/mL (≈ 0.713 µM); MIC50 (Rhizopus [12]): 0.5 µg/mL (≈ 0.713 µM); MIC90 (Rhizopus [12]): 1 µg/mL (≈ 1.43 µM) |
| C[C@@H]1[C@H](O)[C@@H](C)/C=C/C=C/C=C/C=C/C=C/C=C/C=C/[C@H](O[C@@H]2O[C@H](C)[C@@H](O)[C@H](N)[C@@H]2O)C[C@@H]2O[C@](O)(C[C@@H](O)C[C@@H](O)[C@H](O)CC[C@@H](O)C[C@@H](O)CC(=O)O[C@H]1C)C[C@H](O)[C@H]2C(=O)O [AMPHOTERICIN B] | 2 (≈ 2.16 µM) | > 16 | 1 (≈ 1.08 µM) | 1 (≈ 1.08 µM) | 1 (≈ 1.08 µM) | 2 (≈ 2.16 µM) | 0.125 (≈ 0.135 µM) | 1 (≈ 1.08 µM) | 1 (≈ 1.08 µM) | 1 (≈ 1.08 µM) | 1 (≈ 1.08 µM) | 4 (≈ 4.33 µM) | 1 (≈ 1.08 µM) | 1 (≈ 1.08 µM) | 0.5 (≈ 0.541 µM) | 4 (≈ 4.33 µM) | 2 (≈ 2.16 µM) | 4 (≈ 4.33 µM) | 1 (≈ 1.08 µM) | 2 (≈ 2.16 µM) | MIC50 (Syncephalastrum [11]): 0.125 µg/mL (≈ 0.135 µM); MIC90 (Syncephalastrum [11]): 2 µg/mL (≈ 2.16 µM); MIC50 (Rhizopus [12]): 1 µg/mL (≈ 1.08 µM); MIC90 (Rhizopus [12]): 2 µg/mL (≈ 2.16 µM) |
| CCC(C)n1ncn(-c2ccc(N3CCN(c4ccc(OCC5COC(Cn6cncn6)(c6ccc(Cl)cc6Cl)O5)cc4)CC3)cc2)c1=O (stereo unspecified) [ITRACONAZOLE] | 1 (≈ 1.42 µM) | 4 (≈ 5.67 µM) | 1 (≈ 1.42 µM) | > 16 | 1 (≈ 1.42 µM) | > 16 | 1 (≈ 1.42 µM) | 1 (≈ 1.42 µM) | 2 (≈ 2.83 µM) | 2 (≈ 2.83 µM) | 1 (≈ 1.42 µM) | > 16 | > 16 | > 16 | 1 (≈ 1.42 µM) | > 16 | 1 (≈ 1.42 µM) | 4 (≈ 5.67 µM) | 4 (≈ 5.67 µM) | > 16 | MIC50 (Syncephalastrum [11]): 1 µg/mL (≈ 1.42 µM); MIC90 (Syncephalastrum [11]): 8 µg/mL (≈ 11.3 µM); MIC50 (Rhizopus [12]): 4 µg/mL (≈ 5.67 µM); MIC90 (Rhizopus [12]): > 16 µg/mL |
| C[C@@H](c1ncncc1F)[C@](O)(Cn1cncn1)c1ccc(F)cc1F [VORICONAZOLE] | > 16 | > 16 | > 16 | > 16 | 16 (≈ 45.8 µM) | 16 (≈ 45.8 µM) | 4 (≈ 11.5 µM) | > 16 | 16 (≈ 45.8 µM) | 16 (≈ 45.8 µM) | > 16 | > 16 | > 16 | > 16 | > 16 | > 16 | > 16 | > 16 | > 16 | > 16 | MIC50 (Syncephalastrum [11]): > 16 µg/mL; MIC90 (Syncephalastrum [11]): > 16 µg/mL; MIC50 (Rhizopus [12]): 16 µg/mL (≈ 45.8 µM); MIC90 (Rhizopus [12]): > 16 µg/mL |
| CC[C@H](C)C[C@H](C)CCCCCCCCC(=O)N[C@H]1C[C@@H](O)[C@@H](NCCN)NC(=O)[C@@H]2[C@@H](O)CCN2C(=O)[C@H]([C@H](O)CCN)NC(=O)[C@H]([C@H](O)[C@@H](O)c2ccc(O)cc2)NC(=O)[C@@H]2C[C@@H](O)CN2C(=O)[C@H]([C@@H](C)O)NC1=O [CASPOFUNGIN] | 256 (≈ 234 µM) | > 256 | 256 (≈ 234 µM) | > 256 | > 256 | > 256 | 256 (≈ 234 µM) | > 256 | 256 (≈ 234 µM) | 256 (≈ 234 µM) | 256 (≈ 234 µM) | > 256 | > 256 | > 256 | > 256 | > 256 | 256 (≈ 234 µM) | > 256 | > 256 | > 256 | minimal effective concentration (Cunninghamella [1]; read-out: MEC): 128 µg/mL; minimal effective concentration (Mucor [2]; read-out: MEC): 128 µg/mL; minimal effective concentration (Rhizopus [3]; read-out: MEC): 128 µg/mL; minimal effective concentration (Syncephalastrum [4]; read-out: MEC): 8 µg/mL; minimal effective concentration (Rhizomucor [5]; read-out: MEC): 32 µg/mL; minimal effective concentration (Absidia [6]; read-out: MEC): 64 µg/mL; minimal effective concentration (Rhizomucor [7]; read-out: MEC): 64 µg/mL; minimal effective concentration (Absidia [8]; read-out: MEC): 256 µg/mL; minimal effective concentration (Cunninghamella [9]; read-out: MEC): 128 µg/mL; MIC50 (Syncephalastrum [11]): 256 µg/mL (≈ 234 µM); MIC90 (Syncephalastrum [11]): > 256 µg/mL; minimal effective concentration (Syncephalastrum [11]; read-out: MEC): > 256 µg/mL; MIC50 (Rhizopus [12]): > 256 µg/mL; MIC90 (Rhizopus [12]): > 256 µg/mL; minimal effective concentration (Rhizopus [12]; read-out: MEC): 256 µg/mL |
